Among the data in ChEMBL document CHEMBL4513216, “Probing the Open Global Health Chemical Diversity Library for Multistage-Active Starting Points for Next-Generation Antimalarials” (ACS Infect Dis, 2020) are cytotoxicity values, retold here.

SMILES strings stand for the structures.

The nature of this data set: Toxicity liver stage against HepG2, at 10uM. Set-up: test concentration 10 uM, cell line HepG2-A16-CD81EGFP. Format: cell-based. The note with it: human, HepG2-A16-CD81EGFP cells; read-out: INHIBITION
Summed up: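 Uninfected HepG2-A16-CD81EGFP cells, 3 × 10^3 per well, 1536-well, plated on prespotted compound at 10 μM final, parasite-free screening media added to match infected plates; puromycin 10 μM positive, DMSO 0.5% negative; run in parallel with 48 h PbLuc assay at 37 °C, 5% CO2; viability by CellTiter-Glo luminescence, normalized to controls.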
With `Cc1ccccc1CSc1nc(N)cc(N2CCC(CC(N)=O)CC2)n1`, the cytotoxicity at 10 µM was -10.4%. With `COc1ccc(C(N)=O)cc1NCc1nc(-c2cccs2)oc1C` the figure was 1.83%.

As to `Cc1nc(-c2nnc[nH]2)sc1C(=O)N1CCCC1c1cccs1` (stereo unspecified), the cytotoxicity at 10 µM turned out to be 11.1%. For `O=C1CNc2ncnc(N3CCN(Cc4cccc(F)c4)CC3)c2N1` the value was 7.88%.

Consider `CCN(CC1CCOC1)C(=O)NCc1nnc2n1CCCCC2` (stereo unspecified), for which the cytotoxicity at 10 µM is -0.43%. For `Cc1ccc(CN2CCN(c3cc(NCCO)ncn3)CC2CCO)o1` (stereo unspecified) the value was 7.11%; for `Cc1csc(C(C)(C)NCc2ncc(-c3ccccc3)o2)n1`, 7.95%. With `COCCOc1ncccc1C(=O)N1CCCC(n2ccnc2C)C1` (stereo unspecified) the figure was -7.52%; with `O=C1COC2(COCCN(Cc3ccsc3)C2)CN1c1ccoc1` (stereo unspecified), -73.5%. With `CN1CCN(c2ccc3ccc(C(=O)N4CCCCO4)cn23)CC1` the figure was -7.3%; with `CCCNC(=O)N1CCc2ccc(S(=O)(=O)N3CCN(C)CC3)cc2C1`, -10%. For the compound `O=C(Nc1cnn(CCN2CCOCC2)c1)c1cc(F)ccc1F`, the cytotoxicity at 10 µM is -8.8%.

As for `CCCS(=O)(=O)NC(=O)c1sc(C2CCCC2)nc1C`, the cytotoxicity at 10 µM is 0.521%.

As for `COc1cccc(CNc2cnn(CC(F)F)c2)c1`, the cytotoxicity at 10 µM was -7.16%.

Turning to `CN1CCC(CCc2ccnc(NC(=O)c3ccccn3)c2)CC1`, the cytotoxicity at 10 µM was -2.12%. For `CN(C)S(=O)(=O)N1CCC(Oc2ccc(C#N)cn2)CC1` the value was 4.16%; for `Cc1cc(C)c(CNC(=O)N2CCN(c3ccccn3)CC2)c(=O)[nH]1`, -9.95%.

Turning to `O=C(CC1CCCCC1)N1C[C@@H]2CC[C@H]1CN(Cc1cccnc1)C2`, the cytotoxicity at 10 µM was -0.662%. Consider `CN(c1ccc(Cl)c(C(=O)NCCCN2CCOCC2)c1)S(C)(=O)=O`, for which the cytotoxicity at 10 µM came out at 1.05%.

As for `O=C(CCO)N[C@H]1CN(CC2CCC2)C[C@@H]1c1ccccc1`, the cytotoxicity at 10 µM is -0.447%. `Cc1ccccc1C1(CN)CCCCC1`: the cytotoxicity at 10 µM was found to be 2.29%. With `COCCn1cnc2ccc(NC(=O)CCCn3cccn3)cc2c1=O` the figure was 6.43%. For `CCCc1nc(CN(CC)Cc2ccc(O)c(C(=O)O)c2)no1` the value was -6.33%; for `CCC(C)C(=O)NCc1c(C)nn(C)c1N1CCCN(C)CC1` (stereo unspecified), 4.24%; for `Cc1nc(C)n(CC2CCCN2Cc2ncc(-c3ccccc3)o2)n1` (stereo unspecified), -4.92%. `CN1CCN(C2CCN(CCOc3ccc(Cl)cc3)CC2)C1=O`: the cytotoxicity at 10 µM was -5.36%. With `Cc1nnc(CN2CCCC2c2ccc(Cl)c(Cl)c2)o1` (stereo unspecified) the figure was -1.7%; with `COCCn1cc(NC(=O)NC(C)CCc2ccccc2)ccc1=O` (stereo unspecified), 3.4%. With `O=C1NCCO[C@H]2CN(C(=O)CC3Cc4ccccc4C3)CC[C@@H]12`, the cytotoxicity at 10 µM was -106%. Regarding `CN1CCN(Cc2cn3c(n2)CN(C(=O)N2CCOCC2)CC3)CC1`, the cytotoxicity at 10 µM was -18.3%. With `O=C(c1ccc[nH]1)N1CCn2cc(Cn3cccn3)nc2C1` the figure was -81.9%. For `Cc1ncsc1CCN1CCC(N(C)Cc2noc(C(C)C)n2)C1` (stereo unspecified), the cytotoxicity at 10 µM came to 2.17%.

Regarding `COCCNC(=O)[C@H]1CN(Cc2sccc2C)C[C@H]2OCC[C@@H]12`, the cytotoxicity at 10 µM stood at 2.05%. Take `O=C(C1CCCCC1)N1C[C@H]2CNC[C@H]2C1`: the cytotoxicity at 10 µM is -11.9%.

For `CCc1nc2n(n1)CC(NCc1nc(C)c(C)o1)CC2` (stereo unspecified), the cytotoxicity at 10 µM was -11%. With `CC(Cn1cccn1)NCc1nc(-c2ccccc2Cl)no1` (stereo unspecified) the figure was -3.56%. For `CC(C)c1nc2n(n1)CC(NCc1nnc(C(C)C)o1)CC2` (stereo unspecified) the value was -4.13%; for `CNC(=O)C(C)(C)NC(=O)c1cc(COc2cccc(C(C)=O)c2)[nH]n1`, 3.69%; for `CC(CN1CCOCC1)NC(=O)N1CCCC1` (stereo unspecified), 0.651%.

Turning to `Cc1nc(-c2cc(C(=O)N3CCCN(C)CC3)c3ccccn23)cn1C`, the cytotoxicity at 10 µM is 5.59%. With `CN(Cc1cccnc1)Cc1cncc2c1CCN(c1ccccn1)C2` the figure was -108%; with `Cn1cc(NC(=O)CCCc2cccs2)c(=O)n(C)c1=O`, 5.55%. For `CC(C)CNC(=O)[C@H]1CCS(=O)(=O)[C@@H]2CN(CC(C)C)C[C@H]12` the value was -1.66%; for `CN(C)C(=O)CN1CCOCC2(CCN(CC3CCOC3)CC2)C1` (stereo unspecified), 7.54%; for `CN(C)c1ncc(-c2cc(C(=O)NCCO)n(CC3CC3)c2)cn1`, -3.53%.

Consider `CCCC1CCCN(C(=O)CCn2cccn2)CC1` (stereo unspecified), for which the cytotoxicity at 10 µM is -9.48%. For `O=C(NCC(F)(F)F)c1nnn(-c2ccccc2)c1C(F)(F)F` the value was 4.39%; for `O=S(=O)(c1ccccc1)N1CCCN(CCCn2ccnc2)CC1`, -9.17%; for `O=C(N[C@@H]1CCC[C@@H](N2CCOCC2)[C@@H]1O)c1cnn2cccnc12`, -21.9%. With `CCCC(=O)NC(C)c1nnc2n1CCC2` (stereo unspecified) the figure was -0.645%; with `Cn1ccnc1CN1CCOCC(Cc2ccccn2)C1` (stereo unspecified), 7.17%; with `c1cncc(CN2Cc3nccn3CC(Cn3cccn3)C2)c1` (stereo unspecified), -102%. For `Cc1c(C(=O)N2CCCC(C(=O)c3nccn3C)C2)c[nH]c(=O)c1C#N` (stereo unspecified) the value was 5.73%; for `CSC(C)C(=O)N1CCCN(Cc2cscn2)CC1` (stereo unspecified), -2.19%. Consider `CCNc1nc2cn(-c3ccc(CC)cc3)c(=O)c-2c[nH]1`, for which the cytotoxicity at 10 µM is -3.31%. Take `CCN(CC)Cc1nc(Cc2cccc(C(F)(F)F)c2)no1`: the cytotoxicity at 10 µM was determined as 9.76%. With `Cc1cc(C)nc(N2CC=C[C@@H]2C(=O)NCc2ccc3c(c2)OCO3)n1` the figure was -8.49%. For the compound `CC(Cn1cccn1)NCc1nc(-c2cccs2)no1` (stereo unspecified), the cytotoxicity at 10 µM was -8.7%. For `Cc1cc(C(F)(F)F)nn1CC(C)C(=O)NC(C)C` (stereo unspecified) the value was 10%; for `Cc1cc(C)n(CC(C)CNC(=O)NCc2csc(C)n2)n1` (stereo unspecified), 11%. For `OCC1(CC2CC2)CCCN(Cc2cnc(C3CCCCC3)nc2)C1` (stereo unspecified) the value was -9.2%; for `Cc1cnn(C2CCCN(C(=O)c3ccc(-n4ccnc4)cc3)C2)c1` (stereo unspecified), -1.14%; for `CC1(C)CC1(C(=O)N1CC(c2cccnc2)C1)c1ccccc1F` (stereo unspecified), -10.7%. For `CC(C)CN1C[C@@H]2OCC(=O)N(c3ccccc3)[C@@H]2C1` the value was 1.08%; for `COc1cccc2[nH]cc(CCNC(=O)N3CCCC3CO)c12` (stereo unspecified), -10.1%. For `CN(C)[C@@H]1CN(Cc2ccoc2)C[C@@H]2CCCO[C@@H]21`, the cytotoxicity at 10 µM was found to be 1.93%. For `Cc1nc(N2C[C@H]3CNC[C@H]3C2)c2sccc2n1` the value was 9.26%. As to `COCC(O)CN(C)C(=O)NC1CCN(S(C)(=O)=O)CC1` (stereo unspecified), the cytotoxicity at 10 µM was -0.778%. For `COC[C@@]12CC[C@@H](N3CCOCC3)C[C@H]1CCN(c1cnccn1)C2` the value was 4.76%; for `CN(C)Cc1ccc(C2CCCCN2C(=O)c2cccc(CO)n2)cc1` (stereo unspecified), -16.9%.

As to `CN(C)c1nccc(N(C)C2CCN(CC3CCOC3)CC2)n1` (stereo unspecified), the cytotoxicity at 10 µM is -18.9%.

For the compound `O=C(c1coc(CN2CCN(c3ccccc3F)CC2)n1)N1CC=CC1`, the cytotoxicity at 10 µM was -3.06%. For `CNC(=O)c1cc(NC(=O)NC(C)CCc2cccn2C)ccc1F` (stereo unspecified), the cytotoxicity at 10 µM was -2.01%. With `O=C(NCc1cccc(-n2cncn2)c1)NCC(C1CC1)C1CC1` the figure was 6.03%.

As for `CN1CCN(C(=O)c2cnn(-c3ccccc3Cl)c2)CC1`, the cytotoxicity at 10 µM is -5.51%. With `O=C(c1cnc(Nc2ccccc2)nc1)N1CCC2(CCNCC2)CC1`, the cytotoxicity at 10 µM was -5.96%.

`O=C(C1CCOCC1)N1CCO[C@H]2[C@@H](OCC3CC3)CC[C@@H]21`: the cytotoxicity at 10 µM was -6.22%. With `CN(C)C(=O)c1ccc(C(C(=O)O)N(C)Cc2ccccc2Cl)cc1` (stereo unspecified) the figure was -54.6%; with `Cc1nc(C)n(CC2CN(CCOc3cccc(F)c3)CCO2)n1` (stereo unspecified), -12.7%; with `CC(=O)N1CCN(c2ccccc2CNc2ccc(C)cn2)CC1`, 11.2%. `c1ccc(Cc2cncc(C3CCCN3C3CCOCC3)n2)cc1` (stereo unspecified): the cytotoxicity at 10 µM is 1.4%. On to `CC(=O)N1CCN(C(=O)c2ccc(Sc3ccccn3)cc2)CC1`, for which the cytotoxicity at 10 µM was 10.7%.

With `Cc1nc(CN2CCCCC2Cn2cccn2)nc2ccccc12` (stereo unspecified), the cytotoxicity at 10 µM is -41.5%. For `Cc1ncc(C(=O)Nc2cncnc2N(C)C)c(Cl)c1Cl` the value was 0.776%; for `Cc1cnn(C2CN(Cc3nnc(Cc4ccccc4)o3)C2)c1`, 4.4%; for `O=C(O)c1ccc(S(=O)(=O)Nc2ccccc2F)c(F)c1`, 5.51%.

On to `Cc1cc(F)ccc1C(=O)N1CCN(C)C2(CCC(=O)N(C)CC2)C1` (stereo unspecified), for which the cytotoxicity at 10 µM was 4.78%. With `Cc1noc(C)c1CCC(=O)Nc1ccn(C)n1` the figure was -2.4%.

Regarding `CN(Cc1ccc2c(c1)OCO2)Cc1nc(Cc2ccccc2)no1`, the cytotoxicity at 10 µM was -2.59%. With `CCN(CC)c1ncccc1CNCc1ccc(-c2ccn[nH]2)s1` the figure was 6.43%; with `CN(C)CCN(Cc1ccccc1)C(=O)C1=NNC(=O)CC1`, -6.49%. Regarding `COCCN1CCN(Cc2coc(-c3ccccc3Cl)n2)CC1`, the cytotoxicity at 10 µM is -1.67%. With `CCS(=O)(=O)N1CC(c2nc(-c3ccsc3)no2)C1` the figure was -8.25%; with `CN1C[C@@H](C(=O)N2CCCOCC2)[C@@]2(CCc3ccccc3C(=O)N2)C1`, 8.64%; with `CCc1nc(CSc2nnc(N)n2C2CC2)no1`, 6.12%. For `Fc1cccnc1N1CCOCC2(CCCNC2)C1` (stereo unspecified), the cytotoxicity at 10 µM came to 3.44%.
